Measurements from ChEMBL document CHEMBL4390639, “Design, Synthesis, and Biological Evaluation of Novel Allosteric Protein Disulfide Isomerase Inhibitors” (J Med Chem, 2019).
Each block holds one compound with its values, some of them ahead of it. Calls of active or inactive are those of the source. No cut-off for these calls is given here.

How the values were obtained:
U-87 MG [1] = assay: Up regulation of OSGIN1 gene expression in human U87MG cells at 16 uM incubated for 4 hrs followed by bromouridine addition during last 30 mins of incubation by TRIzol-reagent based Bru-Seq analysis relative to control; format: functional, U-87MG ATCC
Method in brief: (§1)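 U87MG cells exposed to compound or DMSO vehicle for 4 h, with 2 mM bromouridine added for the final 30 min. Total RNA isolated with TRIzol; Bru-labelled nascent RNA captured on anti-BrdU antibody-conjugated magnetic beads and sequenced. Transcript abundance expressed as RPKM relative to DMSO. Experiment performed once.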

U-87 MG [2] = assay: Up regulation of TRIM16L gene expression in human U87MG cells at 16 uM incubated for 4 hrs followed by bromouridine addition during last 30 mins of incubation by TRIzol-reagent based Bru-Seq analysis relative to control; format: functional, U-87MG ATCC
U-87 MG [3] = assay: Up regulation of GCLC gene expression in human U87MG cells at 16 uM incubated for 4 hrs followed by bromouridine addition during last 30 mins of incubation by TRIzol-reagent based Bru-Seq analysis relative to control; format: functional, U-87MG ATCC; method in brief: as §1
U-87 MG [4] = assay: Down regulation of AC139722.1 gene expression in human U87MG cells at 16 uM incubated for 4 hrs followed by bromouridine addition during last 30 mins of incubation by TRIzol-reagent based Bru-Seq analysis relative to control; format: functional, U-87MG ATCC; method in brief: as §1
U-87 MG [5] = assay: Down regulation of C8orf4 gene expression in human U87MG cells at 16 uM incubated for 4 hrs followed by bromouridine addition during last 30 mins of incubation by TRIzol-reagent based Bru-Seq analysis relative to control; format: functional, U-87MG ATCC; method in brief: as §1
U-87 MG [6] = assay: Down regulation of AC006206.2 gene expression in human U87MG cells at 16 uM incubated for 4 hrs followed by bromouridine addition during last 30 mins of incubation by TRIzol-reagent based Bru-Seq analysis relative to control; format: functional, U-87MG ATCC; method in brief: as §1
U-87 MG [7] = assay: Down regulation of HLA-DQB1 gene expression in human U87MG cells at 16 uM incubated for 4 hrs followed by bromouridine addition during last 30 mins of incubation by TRIzol-reagent based Bru-Seq analysis relative to control; format: functional, U-87MG ATCC; method in brief: as §1
U-87 MG [8] = assay: Down regulation of RAET1E gene expression in human U87MG cells at 16 uM incubated for 4 hrs followed by bromouridine addition during last 30 mins of incubation by TRIzol-reagent based Bru-Seq analysis relative to control; format: functional, U-87MG ATCC; method in brief: as §1
U-87 MG [9] = assay: Down regulation of GGT4P gene expression in human U87MG cells at 16 uM incubated for 4 hrs followed by bromouridine addition during last 30 mins of incubation by TRIzol-reagent based Bru-Seq analysis relative to control; format: functional, U-87MG ATCC
U-87 MG [10] = assay: Down regulation of PRLR gene expression in human U87MG cells at 16 uM incubated for 4 hrs followed by bromouridine addition during last 30 mins of incubation by TRIzol-reagent based Bru-Seq analysis relative to control; format: functional, U-87MG ATCC
Method in brief: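 Bru-seq in U87MG cells treated at 16 μM for 4 h; 2 mM bromouridine present during the last 30 min. TRIzol total RNA, then anti-BrdU bead capture of labelled RNA and sequencing. Readout is RPKM traces versus DMSO control. Performed once.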

U-87 MG [11] = assay: Up regulation of HSPA6 gene expression in human U87MG cells at 10 uM incubated for 4 hrs followed by bromouridine addition during last 30 mins of incubation by TRIzol-reagent based Bru-Seq analysis relative to control; format: functional, U-87MG ATCC; method in brief: as §1
U-87 MG [12] = assay: Up regulation of HSPA1B gene expression in human U87MG cells at 10 uM incubated for 4 hrs followed by bromouridine addition during last 30 mins of incubation by TRIzol-reagent based Bru-Seq analysis relative to control; format: functional, U-87MG ATCC; method in brief: as §1
U-87 MG [13] = assay: Up regulation of HMOX1 gene expression in human U87MG cells at 10 uM incubated for 4 hrs followed by bromouridine addition during last 30 mins of incubation by TRIzol-reagent based Bru-Seq analysis relative to control; format: functional, U-87MG ATCC; method in brief: as §1
U-87 MG [14] = assay: Up regulation of BAG3 gene expression in human U87MG cells at 10 uM incubated for 4 hrs followed by bromouridine addition during last 30 mins of incubation by TRIzol-reagent based Bru-Seq analysis relative to control; format: functional, U-87MG ATCC; method in brief: as §1
U-87 MG [15] = assay: Up regulation of SLC7A5 gene expression in human U87MG cells at 10 uM incubated for 4 hrs followed by bromouridine addition during last 30 mins of incubation by TRIzol-reagent based Bru-Seq analysis relative to control; format: functional, U-87MG ATCC
Method in brief: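 U87MG cells treated 4 h with test compound (10 or 16 μM, as per line) or DMSO; 2 mM bromouridine added for final 30 min. Total RNA isolated with TRIzol, Bru-labelled nascent RNA captured with anti-BrdU antibody magnetic beads and sequenced; transcript abundance (RPKM) compared with DMSO control. Single experiment.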

U-87 MG [16] = assay: Up regulation of NUPR1 gene expression in human U87MG cells at 10 uM incubated for 4 hrs followed by bromouridine addition during last 30 mins of incubation by TRIzol-reagent based Bru-Seq analysis relative to control; format: functional, U-87MG ATCC; method in brief: as §1
U-87 MG [17] = assay: Up regulation of GCNT3 gene expression in human U87MG cells at 10 uM incubated for 4 hrs followed by bromouridine addition during last 30 mins of incubation by TRIzol-reagent based Bru-Seq analysis relative to control; format: functional, U-87MG ATCC; method in brief: as §1
U-87 MG [18] = assay: Down regulation of ST8SIA4 gene expression in human U87MG cells at 10 uM incubated for 4 hrs followed by bromouridine addition during last 30 mins of incubation by TRIzol-reagent based Bru-Seq analysis relative to control; format: functional, U-87MG ATCC
Method in brief: (§2)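 Nascent transcription (Bru-seq) in U87MG cells: treatment at 10 μM for 4 h, with 2 mM bromouridine added for the final 30 min. Total RNA isolated with TRIzol; Bru-labelled RNA captured using anti-BrdU antibody on magnetic beads, then sequenced. Transcript traces reported as RPKM compared with DMSO-treated cells. Single experiment.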

U-87 MG [19] = assay: Down regulation of ANKRD36B gene expression in human U87MG cells at 10 uM incubated for 4 hrs followed by bromouridine addition during last 30 mins of incubation by TRIzol-reagent based Bru-Seq analysis relative to control; format: functional, U-87MG ATCC
U-87 MG [20] = assay: Down regulation of MAD2L1 gene expression in human U87MG cells at 10 uM incubated for 4 hrs followed by bromouridine addition during last 30 mins of incubation by TRIzol-reagent based Bru-Seq analysis relative to control; format: functional, U-87MG ATCC; method in brief: as §2
U-87 MG [21] = assay: Down regulation of CCNA2 gene expression in human U87MG cells at 10 uM incubated for 4 hrs followed by bromouridine addition during last 30 mins of incubation by TRIzol-reagent based Bru-Seq analysis relative to control; format: functional, U-87MG ATCC
A 172 = assay: Induction of morphological changes in human A172 cells assessed as vesicle formation at 11 uM measured after 48 hrs by Giemsa-staining based microscopic analysis; format: functional, cell-based
[22] = biological target: Protein disulfide-isomerase (Homo sapiens, UniProt P07237); assay: Binding affinity to recombinant human N-terminal His-tagged PDI expressed in Escherichia coli BL21 (DE3) pLysS by ROX dye based thermal shift assay
Method in brief: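 Thermal shift conditions: PDI (0.5 mg/mL, 50 mM Tris, pH 7.0) with ROX dye, heated 25–99 °C at 1 °C/min. […] Kd was fitted from melting-temperature change versus vehicle.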

U-87 MG [23] = assay: Cytotoxicity against human U87MG cells assessed as inhibition of cell proliferation at 10 uM measured after 24 hrs treatment followed by 10 days by colony formation assay relative to control

Chain of Protein disulfide-isomerase (P07237 whole entry): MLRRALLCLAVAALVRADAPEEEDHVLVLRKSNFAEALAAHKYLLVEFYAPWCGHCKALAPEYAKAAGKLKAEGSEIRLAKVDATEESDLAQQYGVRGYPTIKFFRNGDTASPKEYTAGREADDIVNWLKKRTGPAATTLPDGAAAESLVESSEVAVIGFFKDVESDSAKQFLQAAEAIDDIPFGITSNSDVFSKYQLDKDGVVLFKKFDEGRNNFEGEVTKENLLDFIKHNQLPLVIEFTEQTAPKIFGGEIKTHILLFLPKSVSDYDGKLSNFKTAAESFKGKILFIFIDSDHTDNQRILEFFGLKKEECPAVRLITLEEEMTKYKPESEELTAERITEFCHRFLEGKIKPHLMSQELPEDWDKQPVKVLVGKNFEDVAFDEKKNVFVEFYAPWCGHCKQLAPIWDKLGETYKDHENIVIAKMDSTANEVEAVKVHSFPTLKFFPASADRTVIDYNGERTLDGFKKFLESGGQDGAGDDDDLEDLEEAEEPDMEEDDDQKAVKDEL

Compound: COC(=O)c1cccc(/C=C/C(=O)c2cccc(O)c2)c1
fold change (FC) (U-87 MG [1]): 5.4
fold change (FC) (U-87 MG [2]): 4.9
fold change (FC) (U-87 MG [3]): 1.9
fold change (FC) (U-87 MG [4]): 4.7
fold change (FC) (U-87 MG [5]): 4.7
fold change (FC) (U-87 MG [6]): 3.9
fold change (FC) (U-87 MG [7]): 3.7
fold change (FC) (U-87 MG [8]): 3.4
fold change (FC) (U-87 MG [9]): 3.3
fold change (FC) (U-87 MG [10]): 2.6

Compound: CCCCCN(CCCCC)S(=O)(=O)c1ccc(C(=O)/C=C/c2cccc(C#N)c2)cc1
fold change (FC) (U-87 MG [11]): 464.7
fold change (FC) (U-87 MG [12]): 107.2
fold change (FC) (U-87 MG [13]): 27.6
fold change (FC) (U-87 MG [14]): 17.1
fold change (FC) (U-87 MG [15]): 16.8
fold change (FC) (U-87 MG [16]): 11.8
fold change (FC) (U-87 MG [17]): 10
fold change (FC) (U-87 MG [18]): 3.1
fold change (FC) (U-87 MG [19]): 2.8
fold change (FC) (U-87 MG [20]): 2.4
fold change (FC) (U-87 MG [21]): 2.3

Compound: CCCCCN(CCCCC)S(=O)(=O)c1ccc(C(=O)/C=C/c2cccc(O)c2)cc1
Activity (A 172): Active

Kd [22]: 9.8 µM
Compound: N#Cc1cccc(/C=C/C(=O)c2ccc(O)cc2)c1
inhibition at 10 µM (U-87 MG [23]): < 40%
